Source: ChEMBL document CHEMBL3352113, “Cytoprotective pyridinol antioxidants as potential therapeutic agents for neurodegenerative and mitochondrial diseases” (Bioorg Med Chem, 2014)
The source made the active and inactive calls. The rule behind the calls is not given here.

Tested on: Lymphocyte
Assay: Inhibition of oxidative stress-induced mitochondrial membrane depolarization in diethyl maleate-treated human lymphocytes obtained from FRDA patient assessed as cells with intact mitochondrial membrane potential at 250 nM pretreated for 16 hrs using TMRM by FACS analysis (reference value: 95%)
Format: functional
Set-up: scale not given: the % may be the effect or the level left
Details: not given

Q: Which Activity does the source give for CCCCCCCCCCCCCCCCc1nc(N2CCC2)c(C)c(C)c1O here?
A: 68%

Q: For CCCCCCCCCCc1nc(N(C)C)c(C)c(C)c1O, which Activity is on record?
A: 82%

Tested on: Lymphocyte
Assay: Cytoprotective activity in human lymphocytes obtained from Leigh's syndrome patient assessed as viable cells at 0.1 uM after 16 hrs by trypan blue exclusion assay
Format: functional
Details: read-out: Activity
In short: (§1)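 Lymphocytes from FRDA or Leigh's syndrome patients, grown in RPMI-1640 with 15% fetal calf serum and 2 mM glutamine, kept in log phase. Test agents at 0.1, 0.5 and 2.5 µM; diethyl maleate (DEM) added to deplete glutathione and induce oxidative stress. Viability expressed relative to untreated cells (100%). Values are mean ± SD/SEM as tabulated.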

Q: With CCCCCCCCCCCCCCCCc1nc(N2CCC2)c(C)c(C)c1O as the compound, how does the viability at 0.1 µM read?
A: 13%

Q: For CCCCCCCCCCc1nc(N(C)C)c(C)c(C)c1O, which viability at 0.1 µM is on record?
A: 6%

Species: Bos taurus
Assay: Inhibition of bovine heart mitochondrial NADH oxidase complex I/III/IV assessed as remaining activity by spectrophotometry relative to untreated control
Details: not given

Q: For CCCCCCCCCCCCCCCCc1nc(N2CCC2)c(C)c(C)c1O, which inhibition is on record?
A: Dose-dependent effect

Q: For CCCCCCCCCCc1nc(N(C)C)c(C)c(C)c1O, which inhibition is on record?
A: Dose-dependent effect

Species: Bos taurus
Assay: Inhibition of bovine heart mitochondrial NADH oxidase complex I/III/IV assessed as remaining activity at 5 uM by spectrophotometry relative to untreated control
Details: not given

Q: Which Activity does the source give for CCCCCCCCCCCCCCCCc1nc(N2CCC2)c(C)c(C)c1O here?
A: 94%

Q: Which Activity does the source give for CCCCCCCCCCc1nc(N(C)C)c(C)c(C)c1O here?
A: 28%

Tested on: Lymphocyte
Assay: Increase in ATP production in CoQ10-deficient lymphocytes (unknown origin) assessed as cellular ATP level at 25 uM after 48 hrs using luciferin-luciferase reaction by bioluminescence assay relative to control
Format: functional
Details: not given
In short: (§2)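 CoQ10-deficient lymphocyte line GM17932 grown in glucose-free RPMI 1640 with 25 mM galactose, 2 mM glutamine and 10% dialyzed FBS, forcing oxidative phosphorylation. Incubated with compounds at 5, 10 or 25 µM for 48 h. Total intracellular ATP measured by luciferin–luciferase reaction, expressed as % of untreated control.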

Q: Which Activity does the source give for CCCCCCCCCCCCCCCCc1nc(N2CCC2)c(C)c(C)c1O here?
A: 38%

Q: For CCCCCCCCCCc1nc(N(C)C)c(C)c(C)c1O, which Activity is on record?
A: 13%

Species: Bos taurus
Assay: Inhibition of bovine heart mitochondrial NADH oxidase complex I/III/IV assessed as remaining activity at 10 uM by spectrophotometry relative to untreated control
Details: not given

Q: For CCCCCCCCCCCCCCCCc1nc(N2CCC2)c(C)c(C)c1O, which Activity is on record?
A: 95%

Q: With CCCCCCCCCCc1nc(N(C)C)c(C)c(C)c1O as the compound, how does the Activity read?
A: 13%

Tested on: Lymphocyte
Assay: Cytoprotective activity in human lymphocytes obtained from Leigh's syndrome patient assessed as viable cells at 2.5 uM after 16 hrs by trypan blue exclusion assay
Format: functional
Details: read-out: Activity
In short: as §1

Q: Which viability at 2.5 µM does the source give for CCCCCCCCCCCCCCCCc1nc(N2CCC2)c(C)c(C)c1O here?
A: 81%

Q: For CCCCCCCCCCc1nc(N(C)C)c(C)c(C)c1O, which viability at 2.5 µM is on record?
A: 79%

Tested on: Lymphocyte
Assay: Cytoprotective activity in human lymphocytes obtained from FRDA patient assessed as viable cells at 0.1 uM after 16 hrs by trypan blue exclusion assay
Format: functional
Details: read-out: Activity
In short: as §1

Q: Which viability at 0.1 µM does the source give for CCCCCCCCCCCCCCCCc1nc(N2CCC2)c(C)c(C)c1O here?
A: 54%

Q: For CCCCCCCCCCc1nc(N(C)C)c(C)c(C)c1O, which viability at 0.1 µM is on record?
A: 36%

Species: Bos taurus
Assay: Inhibition of bovine heart mitochondrial NADH oxidase complex I/III/IV assessed as remaining activity at 1 uM by spectrophotometry relative to untreated control
Details: not given

Q: With CCCCCCCCCCCCCCCCc1nc(N2CCC2)c(C)c(C)c1O as the compound, how does the Activity read?
A: 93%

Q: With CCCCCCCCCCc1nc(N(C)C)c(C)c(C)c1O as the compound, how does the Activity read?
A: 35%

Tested on: Lymphocyte
Assay: Inhibition of ROS generation in diethyl maleate-treated human lymphocytes obtained from FRDA patient compound pretreated at 100 to 500 nM for 16 hrs using DCFH-DA by FACS analysis
Format: functional, cell-based
Details: not given
In short: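 FRDA lymphocytes pretreated with compounds at 100, 250 and 500 nM for 16 h, then given DEM for 80 min to raise ROS. Stained with DCFH-DA for 15 min, then DCF fluorescence read by flow cytometry. Reported as % ROS scavenging; mean ± SEM of three experiments run in duplicate.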

Q: For CCCCCCCCCCCCCCCCc1nc(N2CCC2)c(C)c(C)c1O, which inhibition is on record?
A: Active

Q: For CCCCCCCCCCc1nc(N(C)C)c(C)c(C)c1O, which inhibition is on record?
A: Active

Tested on: Lymphocyte
Assay: Increase in ATP production in CoQ10-deficient lymphocytes (unknown origin) assessed as cellular ATP level at 10 uM after 48 hrs using luciferin-luciferase reaction by bioluminescence assay relative to control
Format: functional
Details: not given
In short: as §2

Q: With CCCCCCCCCCCCCCCCc1nc(N2CCC2)c(C)c(C)c1O as the compound, how does the Activity read?
A: 70%

Q: For CCCCCCCCCCc1nc(N(C)C)c(C)c(C)c1O, which Activity is on record?
A: 52%

Tested on: Lymphocyte
Assay: Cytoprotective activity in human lymphocytes obtained from FRDA patient assessed as viable cells after 16 hrs by trypan blue exclusion assay
Format: functional, cell-based
Details: not given
In short: as §1

Q: Which Activity does the source give for CCCCCCCCCCCCCCCCc1nc(N2CCC2)c(C)c(C)c1O here?
A: Dose-dependent effect

Q: Which Activity does the source give for CCCCCCCCCCc1nc(N(C)C)c(C)c(C)c1O here?
A: Dose-dependent effect

Tested on: Lymphocyte
Assay: Inhibition of oxidative stress-induced mitochondrial membrane depolarization in diethyl maleate-treated human lymphocytes obtained from FRDA patient assessed as cells with intact mitochondrial membrane potential at 100 nM pretreated for 16 hrs using TMRM by FACS analysis (reference value: 95%)
Format: functional
Set-up: scale not given: the % may be the effect or the level left
Details: not given

Q: With CCCCCCCCCCCCCCCCc1nc(N2CCC2)c(C)c(C)c1O as the compound, how does the Activity read?
A: 54%

Q: Which Activity does the source give for CCCCCCCCCCc1nc(N(C)C)c(C)c(C)c1O here?
A: 65%

Tested on: Lymphocyte
Assay: Inhibition of oxidative stress-induced mitochondrial membrane depolarization in diethyl maleate-treated human lymphocytes obtained from FRDA patient assessed as cells with intact mitochondrial membrane potential pretreated for 16 hrs using TMRM by FACS analysis
Format: functional, cell-based
Details: not given

Q: With CCCCCCCCCCc1nc(N(C)C)c(C)c(C)c1O as the compound, how does the inhibition read?
A: Dose-dependent effect

Tested on: not listed separately
Assay: Metabolic stability in bovine liver microsomes at 25 uM after 30 mins by reverse phase HPLC analysis
Format: ADME, Bos taurus
Details: cattle, read-out: Stability
In short: (§3)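 Compounds incubated 30 min with activated bovine liver microsomes. Remaining parent compound quantified by reversed-phase HPLC and expressed as % recovered; mean ± SD.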

Q: With CCCCCCCCCCCCCCCCc1nc(N2CCC2)c(C)c(C)c1O as the compound, how does the remaining at 0.5 h, 25 µM read?
A: 95%

Q: Which remaining at 0.5 h, 25 µM does the source give for CCCCCCCCCCc1nc(N(C)C)c(C)c(C)c1O here?
A: 70%

Tested on: Lymphocyte
Assay: Cytoprotective activity in human lymphocytes obtained from FRDA patient assessed as viable cells at 0.5 uM after 16 hrs by trypan blue exclusion assay
Format: functional
Details: read-out: Activity
In short: as §1

Q: With CCCCCCCCCCCCCCCCc1nc(N2CCC2)c(C)c(C)c1O as the compound, how does the viability at 0.5 µM read?
A: 70%

Q: For CCCCCCCCCCc1nc(N(C)C)c(C)c(C)c1O, which viability at 0.5 µM is on record?
A: 74%

Tested on: Lymphocyte
Assay: Inhibition of lipid peroxidation in diethyl maleate-treated human lymphocytes obtained from FRDA patient at 100 to 250 nM after 16 hrs using C11-BODIPY581/591 by FACS analysis
Format: functional, cell-based
Details: not given
In short: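 FRDA lymphocytes depleted of glutathione with DEM, probed with C11-BODIPY581/591. Green (oxidized) fluorescence read by flow cytometry at 490/510 nm. Median mean fluorescence taken relative to untreated control and converted to % lipid peroxidation scavenging; mean ± SEM, n = 3.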

Q: Which inhibition does the source give for CCCCCCCCCCCCCCCCc1nc(N2CCC2)c(C)c(C)c1O here?
A: Active

Q: Which inhibition does the source give for CCCCCCCCCCc1nc(N(C)C)c(C)c(C)c1O here?
A: Active

Tested on: not listed separately
Assay: Drug metabolism in bovine liver microsomes at 25 uM after 30 mins by reverse phase HPLC analysis
Format: ADME, Bos taurus
Details: cattle, read-out: Drug metabolism
In short: as §3

Q: With CCCCCCCCCCc1nc(N(C)C)c(C)c(C)c1O as the compound, how does the metabolised at 0.5 h, 25 µM read?
A: 25%

Tested on: Lymphocyte
Assay: Cytoprotective activity in human lymphocytes obtained from Leigh's syndrome patient assessed as viable cells after 16 hrs by trypan blue exclusion assay
Format: functional, cell-based
Details: not given
In short: as §1

Q: Which Activity does the source give for CCCCCCCCCCCCCCCCc1nc(N2CCC2)c(C)c(C)c1O here?
A: Dose-dependent effect

Q: For CCCCCCCCCCc1nc(N(C)C)c(C)c(C)c1O, which Activity is on record?
A: Dose-dependent effect

Tested on: Lymphocyte
Assay: Increase in ATP production in CoQ10-deficient lymphocytes (unknown origin) assessed as cellular ATP level at 5 uM after 48 hrs using luciferin-luciferase reaction by bioluminescence assay relative to control
Format: functional
Details: not given
In short: as §2

Q: With CCCCCCCCCCCCCCCCc1nc(N2CCC2)c(C)c(C)c1O as the compound, how does the Activity read?
A: 92%

Q: Which Activity does the source give for CCCCCCCCCCc1nc(N(C)C)c(C)c(C)c1O here?
A: 89%

Tested on: Lymphocyte
Assay: Cytoprotective activity in human lymphocytes obtained from FRDA patient assessed as viable cells at 2.5 uM after 16 hrs by trypan blue exclusion assay
Format: functional
Details: read-out: Activity
In short: as §1

Q: With CCCCCCCCCCCCCCCCc1nc(N2CCC2)c(C)c(C)c1O as the compound, how does the viability at 2.5 µM read?
A: 87%

Q: For CCCCCCCCCCc1nc(N(C)C)c(C)c(C)c1O, which viability at 2.5 µM is on record?
A: 87%

Tested on: Lymphocyte
Assay: Inhibition of oxidative stress-induced mitochondrial membrane depolarization in diethyl maleate-treated human lymphocytes obtained from FRDA patient assessed as cells with intact mitochondrial membrane potential at 500 nM pretreated for 16 hrs using TMRM by FACS analysis (reference value: 95%)
Format: functional
Set-up: scale not given: the % may be the effect or the level left
Details: not given

Q: For CCCCCCCCCCCCCCCCc1nc(N2CCC2)c(C)c(C)c1O, which Activity is on record?
A: 85%

Q: With CCCCCCCCCCc1nc(N(C)C)c(C)c(C)c1O as the compound, how does the Activity read?
A: 90%

Tested on: Lymphocyte
Assay: Cytoprotective activity in human lymphocytes obtained from Leigh's syndrome patient assessed as viable cells at 0.5 uM after 16 hrs by trypan blue exclusion assay
Format: functional
Details: read-out: Activity
In short: as §1

Q: With CCCCCCCCCCCCCCCCc1nc(N2CCC2)c(C)c(C)c1O as the compound, how does the viability at 0.5 µM read?
A: 82%

Q: With CCCCCCCCCCc1nc(N(C)C)c(C)c(C)c1O as the compound, how does the viability at 0.5 µM read?
A: 77%
